Reference: PMC4765894 (Journal of Medicinal Chemistry, 2015)
“Also recorded” adds a separate entry of the source.

Key:
[1] = test system: HIF-1; experiment: Dual luciferase-reporter assay; assay type: cell-based, human; conditions: HEK-293T, 24 h; for IC50: Homo sapiens
Method in brief: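 HEK-293T seeded at 5 × 10^3 cells/well, attached 24 h, then transiently co-transfected with a firefly reporter carrying five HRE copies from the human VEGF promoter and a Renilla plasmid (pRL-SV40). Cells were then exposed to serially diluted test compound under 1% O2 for 24 h. Dual-Glo firefly read, then Stop & Glo Renilla read (10 min each). Firefly normalized to Renilla; three independent experiments.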

[2] = test system: HIF-1β; experiment: Western blot of HIF-1β expression in HEK-293T cells under hypoxia; assay type: cell-based, human; conditions: 1 μM, 24 h
Method in brief: (§1)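 HEK-293T cells were held under hypoxia (1% O2) for 24 h with or without test compound at 1 μM, with a normoxic comparison. Total protein lysates were resolved by SDS-PAGE and transferred to nitrocellulose. Membranes were blocked 30 min at room temperature in 5% skim milk/TBS-0.1% Tween-20, then given primary antibody overnight at 4 °C and HRP secondary 1 h at room temperature. Detection was chemiluminescent, with β-actin as internal control.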

[3] = test system: HIF-1α; experiment: Western blot of HIF-1α expression in HEK-293T cells under hypoxia; assay type: cell-based, human; conditions: 1 μM, hypoxia (1% O2), 24 h
Method in brief: as §1

[4] = test system: VEGF mRNA; experiment: Real-time PCR of VEGF mRNA under hypoxia; assay type: cell-based, human; conditions: 1 μM, hypoxic conditions, 24 h, normalized against β-actin
Method in brief: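 Cells were given test compound at 1 μM under hypoxic conditions for 24 h, with normoxic and hypoxic controls. Total RNA was extracted with TRIzol and cDNA made with MMLV reverse transcriptase. SYBR Green real-time PCR used 10-fold diluted cDNA and gene-specific primers: 2 min 50 °C, 10 min 95 °C, then 40 cycles of 15 s 95 °C and 1 min 60 °C. Mean CT values were normalized to β-actin; triplicate runs, averaged.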

[5] = test system: cyclin-dependent kinase 6 (Cdk6); experiment: Western blot of Cdk6; assay type: cell-based, human; conditions: 1 μM, hypoxic conditions, 24 h
Method in brief: as §1

[6] = test system: HIF-1α; conditions: 4T1 cells, hypoxic conditions, concentrations between 10 and 100 nM; cited from earlier work
[7] = test system: VEGF secretion; conditions: cited from earlier work

Row | Compound | IC50 [1] | regulation of HIF-1β [2] | expression level of HIF-1α [3] | protein level of Cdk6 [5] | other results
1 | COc1ccc(C(=O)COc2cc(C(=O)[C@@H](C)Oc3ccc([C@H]4O[C@H](c5ccc(O[C@H](C)C(=O)c6ccc(OC)c(OCC(=O)c7ccc(OC)c(OC)c7)c6)c(OC)c5)[C@H](C)[C@H]4C)cc3OC)ccc2OC)cc1OC [MA02] | > 10000 µM | – | – | – | HIF-1 inhibitory activity in luciferase assay (in words) ([1]; hypoxia (1% O2)): almost inactive
2 | COc1ccc([C@@H](O)[C@@H](C)Oc2ccc([C@H]3O[C@H](c4ccc(OC)c(OC)c4)[C@H](C)[C@H]3C)cc2OC)cc1OC [MA04, 4-O-methylsaucerneol] | – | did not regulate | significantly down-regulated; also recorded: inhibit the expression | decreased | VEGF mRNA levels [4]: significantly reduced
3 | COc1cc([C@H]2O[C@H](c3ccc(O[C@H](C)C(=O)c4ccccc4)c(OC)c3)[C@H](C)[C@H]2C)ccc1O[C@H](C)C(=O)c1ccccc1 [MA11] | – | did not regulate | significantly down-regulated; also recorded: inhibit the expression | decreased | –
4 | COc1ccc(C(=O)COc2ccc([C@H]3O[C@H](c4ccc(OCC(=O)c5ccc(OC)c(OC)c5)c(OC)c4)[C@H](C)[C@H]3C)cc2OC)cc1OC [MA07] | – | did not regulate | significantly down-regulated; also recorded: inhibit the expression | decreased | –
5 | COc1ccc([C@@H](O)[C@@H](C)Oc2ccc([C@H]3O[C@H](c4ccc(O[C@H](C)[C@H](O)c5ccc(OC)c(OC)c5)c(OC)c4)[C@H](C)[C@H]3C)cc2OC)cc1OC [compound 1, manassantin A, reference compound] | 0.011 ± 0.003 µM | did not regulate | inhibit the expression | – | hypoxia-induced HIF-1α expression [6]: significantly inhibited; HIF-1 regulated VEGF secretion [7]: dramatically reduced

Continued, in another order:

Row | IC50 [1] | Compound | regulation of HIF-1β [2] | expression level of HIF-1α [3] | protein level of Cdk6 [5] | other results
6 | 0.73 µM | C#CCOc1cc(C(=O)[C@@H](C)Oc2ccc([C@H]3O[C@H](c4ccc(O[C@H](C)C(=O)c5ccc(C6(C(F)(F)F)N=N6)cc5)c(OC)c4)[C@H](C)[C@H]3C)cc2OC)ccc1OC [MA13] | – | – | – | –
7 | 2.32 µM | COc1ccc(C(=O)[C@@H](C)Oc2ccc([C@H]3O[C@H](c4ccc(O[C@H](C)C(=O)c5ccc(C6(C(F)(F)F)N=N6)cc5)c(OC)c4)[C@H](C)[C@H]3C)cc2OC)cc1OCCOCCOCCNC(=O)CCCC[C@@H]1SC[C@@H]2NC(=O)N[C@@H]21 [MA14] | – | – | – | –
